Consider two molecules from article PMC9398166 (Molecular Cancer Therapeutics, 2021).

One data set concerns ALK(G1202R). The note with it: cited from earlier work.
A further data set is described as follows: Free. In kind it is in vivo, mice. The note with it: SCID/beige, mouse, plasma, oral, 5 mg/kg.
For data set [1] the following is noted: patients; ref FDA label; cited from earlier work.
For data set [2] the following is noted: ref FDA label; cited from earlier work.
Data set [3] can be described thus: Pharmacokinetic/pharmacodynamic analysis of phospho-ALK. In kind it is in vivo, mice. Conditions: SCID/beige, mouse, plasma, oral.
In data set [4] the target is EML4-ALK G1202R/L1196M fusion phosphorylation (Homo sapiens, UniProt Q9HC35+Q9UM73, G1202R/L1196M). The description is as above. The note with it: mouse, read-out: phosphorylation inhibition of EML4-ALK G1202R/L1196M fusion. In kind it is in vivo, mice.
A short description of data set [5]: Pharmacokinetics and brain distribution after repeat oral administration. The note with it: male Sprague Dawley rats; single oral administration. In kind it is in vivo. The method in brief: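 Male Sprague Dawley rats received 10 mg/kg orally once daily for 7 consecutive days. Plasma concentration profiles were determined on days 1 and 7. On day 7, terminal samples of plasma, cerebrospinal fluid and brain tissue were collected 1, 4 and 24 h postdose and analyzed by LC/MS-MS. Brain tissue levels were compared with plasma levels.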

For the molecule `C[C@H]1Oc2cc(cnc2N)-c2c(nn(C)c2C#N)CN(C)C(=O)c2ccc(F)cc21` [Lorlatinib, lorlatinib], in the data set with ALK(G1202R) (preclinical ALK(G1202R) xenograft model), the “unbound exposure necessary for maximum antitumor efficacy” value is […]. The EC90 in the data set on ALK(G1202R) (read-out: EC90 unbound exposure for inhibition of ALK(G1202R) phosphorylation, preclinical xenograft model) was […]. The concentration at 12 h in “Free” worked out at 358 nM. For the same molecule, in data set [1], the “AUC0–24h” value was 5650 ng·h/mL and the Cave unbound exposure result is given as “approximately 155 nmol/L”. The plasma protein binding in data set [2] is listed as 66%.

With `CC1(C)COc2ccc(F)cc2CN2c3nc4c(cnn4cc3OC[C@H]2C(F)F)C(=O)N1` [TPX-0131, (4S)-4-(difluoromethyl)-8-fluoro-13,13-dimethyl-3,4,13,14-tetrahydro-6H-18,1-(metheno)[1,4]oxazino[3,4-i]pyrazolo[4,3-f][1,4,8,10]benzoxatriazacyclotridecin-15(12H)-one], the concentration at 2 h in data set [3] stood at 19.5 nM. The inhibition at 0.0195 µM in data set [4] was greater than 90%. Also, in data set [5], the absorption result is recorded as “rapid absorption” and the elimination half-life result is listed as “long elimination half-life”.
